≈ marks a conversion by molar mass, not a printed value.
Legend:
Pseudomonas aeruginosa [1] = assay: Antimicrobial activity against Pseudomonas aeruginosa GP62KT41 harboring oprD gene after 18 hrs by agar dilution method; type: functional; conditions: GP62KT41, 18 h
Method in brief: (§1)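 Carbapenem-resistant mutants were isolated on carbapenem-containing AB3 agar after 10^6-fold dilution and broth culture, with or without ciprofloxacin or ofloxacin. Randomly picked colonies were checked for MIC by agar dilution following CLSI guidelines, with 18 h incubation at 37°C. PAO1KTL and PAO1KTS came from meropenem selection without fluoroquinolone.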

Pseudomonas aeruginosa [2] = assay: Antimicrobial activity against Pseudomonas aeruginosa GP37KT31 harboring oprD gene after 18 hrs by agar dilution method; type: functional; conditions: GP37KT31, 18 h; method in brief: as §1
Pseudomonas aeruginosa [3] = assay: Antimicrobial activity against wild-type Pseudomonas aeruginosa GP62 after 18 hrs by agar dilution method; type: functional; conditions: GP62, 18 h
Method in brief: (§2)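 MICs by agar dilution following CLSI guidelines; plates incubated 18 h at 37°C.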

Pseudomonas aeruginosa [4] = assay: Antimicrobial activity against Pseudomonas aeruginosa GP4KT11 harboring oprD gene after 18 hrs by agar dilution method; conditions: GP4KT11, 18 h
Pseudomonas aeruginosa [5] = assay: Antimicrobial activity against Pseudomonas aeruginosa PAO1 KTS harboring mexAB-oprM gene after 18 hrs by agar dilution method; type: functional; method in brief: as §1
Pseudomonas aeruginosa [6] = assay: Antimicrobial activity against Pseudomonas aeruginosa PAO1 KTL1 harboring oprD, mexAB-oprM gene after 18 hrs by agar dilution method; type: functional; conditions: PAO1 KTL1, 18 h
Pseudomonas aeruginosa [7] = assay: Antimicrobial activity against Pseudomonas aeruginosa PAO1 after 18 hrs by agar dilution method; type: functional; conditions: PAO1, 18 h; method in brief: as §2
Pseudomonas aeruginosa [8] = assay: Antimicrobial activity against Pseudomonas aeruginosa GP20KT21 harboring oprD gene after 18 hrs by agar dilution method; type: functional; conditions: GP20KT21, 18 h; method in brief: as §1
Pseudomonas aeruginosa [9] = assay: Antimicrobial activity against Pseudomonas aeruginosa PAO1 KTL harboring oprD gene after 18 hrs by agar dilution method; type: functional; method in brief: as §1
Pseudomonas aeruginosa [10] = assay: Antimicrobial activity against wild-type Pseudomonas aeruginosa GP20 after 18 hrs by agar dilution method; type: functional; conditions: GP20, 18 h; method in brief: as §2
Pseudomonas aeruginosa [11] = assay: Antimicrobial activity against wild-type Pseudomonas aeruginosa GP61 after 18 hrs by agar dilution method; type: functional; conditions: GP61, 18 h; method in brief: as §2
Pseudomonas aeruginosa [12] = assay: Antimicrobial activity against wild-type Pseudomonas aeruginosa GP4 after 18 hrs by agar dilution method; type: functional; conditions: GP4, 18 h; method in brief: as §2
Pseudomonas aeruginosa [13] = assay: Antimicrobial activity against Pseudomonas aeruginosa GP4KT111 harboring oprD,mexAB-oprM gene after 18 hrs by agar dilution method; type: functional; conditions: GP4KT111, 18 h
Pseudomonas aeruginosa [14] = assay: Antimicrobial activity against Pseudomonas aeruginosa PAO1 SO20 harboring mexAB-oprM gene after 18 hrs by agar dilution method; type: functional; conditions: PAO1 SO20, 18 h
Pseudomonas aeruginosa [15] = assay: Antimicrobial activity against wild-type Pseudomonas aeruginosa GP37 after 18 hrs by agar dilution method; type: functional; conditions: GP37, 18 h; method in brief: as §2
Pseudomonas aeruginosa [16] = assay: Antimicrobial activity against Pseudomonas aeruginosa PAO1 IPM46 harboring oprD gene after 18 hrs by agar dilution method; type: functional; conditions: PAO1 IPM46, 18 h
Pseudomonas aeruginosa [17] = assay: Antimicrobial activity against Pseudomonas aeruginosa GP61KT51 harboring oprD,mexAB-oprM gene after 18 hrs by agar dilution method; type: functional; conditions: GP61KT51, 18 h

CC(C)(O/N=C(\C(=O)N[C@@H]1C(=O)N2C(C(=O)[O-])=C(C[n+]3ccccc3)CS[C@H]12)c1csc(N)n1)C(=O)O [CEFTAZIDIME] was tested, and the MIC (Pseudomonas aeruginosa [1]) was 1.6 µg/mL (≈ 2.93 µM), the MIC (Pseudomonas aeruginosa [2]) was 1.6 µg/mL (≈ 2.93 µM) and the MIC (Pseudomonas aeruginosa [3]) was 1.6 µg/mL (≈ 2.93 µM). The MIC (Pseudomonas aeruginosa [4]) was 1.6 µg/mL (≈ 2.93 µM), the MIC (Pseudomonas aeruginosa [5]) was 6.3 µg/mL (≈ 11.5 µM) and the MIC (Pseudomonas aeruginosa [6]) was 6.3 µg/mL (≈ 11.5 µM). For the same molecule, the MIC (Pseudomonas aeruginosa [7]) was 1.6 µg/mL (≈ 2.93 µM), the MIC (Pseudomonas aeruginosa [8]) was 1.6 µg/mL (≈ 2.93 µM) and the MIC (Pseudomonas aeruginosa [9]) was 1.6 µg/mL (≈ 2.93 µM). The MIC (Pseudomonas aeruginosa [10]) was 1.6 µg/mL (≈ 2.93 µM), the MIC (Pseudomonas aeruginosa [11]) was 3.1 µg/mL (≈ 5.67 µM) and the MIC (Pseudomonas aeruginosa [12]) was 1.6 µg/mL (≈ 2.93 µM). It also gave an MIC (Pseudomonas aeruginosa [13]) of 6.3 µg/mL (≈ 11.5 µM), an MIC (Pseudomonas aeruginosa [14]) of 6.3 µg/mL (≈ 11.5 µM) and an MIC (Pseudomonas aeruginosa [15]) of 1.6 µg/mL (≈ 2.93 µM). For the same molecule, the MIC (Pseudomonas aeruginosa [16]) was 1.6 µg/mL (≈ 2.93 µM) and the MIC (Pseudomonas aeruginosa [17]) was 12.5 µg/mL (≈ 22.9 µM).
O=C(O)c1cn(C2CC2)c2cc(N3CCNCC3)c(F)cc2c1=O [CIPROFLOXACIN] showed an MIC (Pseudomonas aeruginosa [1]) of 0.2 µg/mL (≈ 0.604 µM), an MIC (Pseudomonas aeruginosa [2]) of 0.2 µg/mL (≈ 0.604 µM) and an MIC (Pseudomonas aeruginosa [3]) of 0.2 µg/mL (≈ 0.604 µM). The MIC (Pseudomonas aeruginosa [4]) was 0.2 µg/mL (≈ 0.604 µM), the MIC (Pseudomonas aeruginosa [5]) was 0.8 µg/mL (≈ 2.41 µM) and the MIC (Pseudomonas aeruginosa [6]) was 0.8 µg/mL (≈ 2.41 µM). For the same molecule, the MIC (Pseudomonas aeruginosa [7]) was 0.2 µg/mL (≈ 0.604 µM), the MIC (Pseudomonas aeruginosa [8]) was 0.2 µg/mL (≈ 0.604 µM) and the MIC (Pseudomonas aeruginosa [9]) was 0.2 µg/mL (≈ 0.604 µM). For the same molecule, the MIC (Pseudomonas aeruginosa [10]) was 0.2 µg/mL (≈ 0.604 µM), the MIC (Pseudomonas aeruginosa [11]) was 0.2 µg/mL (≈ 0.604 µM) and the MIC (Pseudomonas aeruginosa [12]) was 0.2 µg/mL (≈ 0.604 µM). The MIC (Pseudomonas aeruginosa [13]) was 0.8 µg/mL (≈ 2.41 µM), the MIC (Pseudomonas aeruginosa [14]) was 0.8 µg/mL (≈ 2.41 µM) and the MIC (Pseudomonas aeruginosa [15]) was 0.2 µg/mL (≈ 0.604 µM). For the same molecule, the MIC (Pseudomonas aeruginosa [16]) was 0.2 µg/mL (≈ 0.604 µM) and the MIC (Pseudomonas aeruginosa [17]) was 0.8 µg/mL (≈ 2.41 µM).
With C[C@@H](O)[C@H]1C(=O)N2C(C(=O)O)=C(S[C@@H]3CN[C@H](CNS(N)(=O)=O)C3)[C@H](C)[C@H]12 [DORIPENEM] the MIC (Pseudomonas aeruginosa [1]) was 0.8 µg/mL (≈ 1.9 µM), the MIC (Pseudomonas aeruginosa [2]) was 1.6 µg/mL (≈ 3.8 µM) and the MIC (Pseudomonas aeruginosa [3]) was 0.1 µg/mL (≈ 0.238 µM). For the same molecule, the MIC (Pseudomonas aeruginosa [4]) was 1.6 µg/mL (≈ 3.8 µM), the MIC (Pseudomonas aeruginosa [5]) was 0.4 µg/mL (≈ 0.951 µM) and the MIC (Pseudomonas aeruginosa [6]) was 1.6 µg/mL (≈ 3.8 µM). The MIC (Pseudomonas aeruginosa [7]) was 0.2 µg/mL (≈ 0.476 µM), the MIC (Pseudomonas aeruginosa [8]) was 1.6 µg/mL (≈ 3.8 µM) and the MIC (Pseudomonas aeruginosa [9]) was 0.8 µg/mL (≈ 1.9 µM). The MIC (Pseudomonas aeruginosa [10]) was 0.2 µg/mL (≈ 0.476 µM), the MIC (Pseudomonas aeruginosa [11]) was 0.8 µg/mL (≈ 1.9 µM) and the MIC (Pseudomonas aeruginosa [12]) was 0.2 µg/mL (≈ 0.476 µM). The MIC (Pseudomonas aeruginosa [13]) was 3.1 µg/mL (≈ 7.37 µM), the MIC (Pseudomonas aeruginosa [14]) was 0.4 µg/mL (≈ 0.951 µM) and the MIC (Pseudomonas aeruginosa [15]) was 0.2 µg/mL (≈ 0.476 µM). It also gave an MIC (Pseudomonas aeruginosa [16]) of 0.8 µg/mL (≈ 1.9 µM) and an MIC (Pseudomonas aeruginosa [17]) of 1.6 µg/mL (≈ 3.8 µM).
C[C@@H](O)[C@H]1C(=O)N2C(C(=O)O)=C(SCCNC=N)C[C@H]12 [IMIPENEM ANHYDROUS] showed an MIC (Pseudomonas aeruginosa [1]) of 12.5 µg/mL (≈ 41.8 µM), an MIC (Pseudomonas aeruginosa [2]) of 12.5 µg/mL (≈ 41.8 µM) and an MIC (Pseudomonas aeruginosa [3]) of 0.8 µg/mL (≈ 2.67 µM). For the same molecule, the MIC (Pseudomonas aeruginosa [4]) was 12.5 µg/mL (≈ 41.8 µM), the MIC (Pseudomonas aeruginosa [5]) was 0.8 µg/mL (≈ 2.67 µM) and the MIC (Pseudomonas aeruginosa [6]) was 12.5 µg/mL (≈ 41.8 µM). The MIC (Pseudomonas aeruginosa [7]) was 0.8 µg/mL (≈ 2.67 µM), the MIC (Pseudomonas aeruginosa [8]) was 12.5 µg/mL (≈ 41.8 µM) and the MIC (Pseudomonas aeruginosa [9]) was 12.5 µg/mL (≈ 41.8 µM). It also gave an MIC (Pseudomonas aeruginosa [10]) of 0.8 µg/mL (≈ 2.67 µM), an MIC (Pseudomonas aeruginosa [11]) of 6.3 µg/mL (≈ 21 µM) and an MIC (Pseudomonas aeruginosa [12]) of 0.8 µg/mL (≈ 2.67 µM). The MIC (Pseudomonas aeruginosa [13]) was 12.5 µg/mL (≈ 41.8 µM), the MIC (Pseudomonas aeruginosa [14]) was 0.8 µg/mL (≈ 2.67 µM) and the MIC (Pseudomonas aeruginosa [15]) was 0.8 µg/mL (≈ 2.67 µM). It also gave an MIC (Pseudomonas aeruginosa [16]) of 12.5 µg/mL (≈ 41.8 µM) and an MIC (Pseudomonas aeruginosa [17]) of 6.3 µg/mL (≈ 21 µM).

Reference: ChEMBL document CHEMBL1275521, “Fluoroquinolone enhances the mutation frequency for meropenem-selected carbapenem resistance in Pseudomonas aeruginosa, but use of the high-potency drug doripenem inhibits mutant formation” (2008)
